The species entered for test [1] is Homo sapiens. Kind of test: Inhibition of GCase in human leukocytes extracts at 1 mM using 4-methylumbelliferyl-beta-D-glucoside substrate incubated for 1 hr by spectrophotometry relative to untreated control. Type of test: cell-based. The procedure, abridged: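 Human leukocyte homogenates were used as the GCase source. Enzyme activity was measured with the test compound at 1 mM, and the result was expressed as percent inhibition.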

Test [2] can be described thus: Inhibition of GCase in human leukocytes extracts using 4-methylumbelliferyl-beta-D-glucoside substrate incubated for 1 hr by spectrophotometry. In kind it is cell-based. The procedure, abridged: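 Human leukocyte homogenates were used as the GCase source. IC50 was derived from GCase activity measured across a range of inhibitor concentrations.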
Test [3] can be described thus: Competitive inhibition of GCase in human leukocytes extracts using 4-methylumbelliferyl-beta-D-glucoside substrate incubated for 1 hr by spectrophotometry. Type of test: cell-based.
Test [4] is filed under the species Homo sapiens. Description: Chaperone activity at GCase N370/RecNcil mutant in human fibroblasts derived from Gaucher patient assessed as increase in GCase activity at 1 uM incubated for 4 days using 4-methylumbelliferyl-beta-D-glucoside substrate by spectrophotometry relative to untreated control.
The species named for test [5] is Homo sapiens. Kind of test: Chaperone activity at GCase N370/RecNcil mutant in human fibroblasts derived from Gaucher patient assessed as increase in GCase activity at 50 nM incubated for 4 days using 4-methylumbelliferyl-beta-D-glucoside substrate by spectrophotometry relative to untreated control.
The species entered for test [6] is Homo sapiens. Kind of test: Chaperone activity at GCase N370/RecNcil mutant in human fibroblasts derived from Gaucher patient assessed as increase in GCase activity at 100 uM relative to untreated control.
Test [7] is filed under the species Homo sapiens. Kind of test: Chaperone activity at GCase N370/RecNcil mutant in human fibroblasts derived from Gaucher patient assessed as increase in GCase activity at 100 uM incubated for 4 days using 4-methylumbelliferyl-beta-D-glucoside substrate by spectrophotometry relative to untreated control.
For test [8], the species on record is Homo sapiens. Kind of test: Chaperone activity at GCase N370/RecNcil mutant in human fibroblasts derived from Gaucher patient assessed as increase in GCase activity incubated for 4 days using 4-methylumbelliferyl-beta-D-glucoside substrate by spectrophotometry relative to untreated control.
The species entered for test [9] is Homo sapiens. Kind of test: Chaperone activity at GCase N370/RecNcil mutant in human fibroblasts derived from Gaucher patient assessed as increase in GCase activity at 10 nM incubated for 4 days using 4-methylumbelliferyl-beta-D-glucoside substrate by spectrophotometry relative to untreated control.
Test [10] is filed under the species Homo sapiens. Kind of test: Chaperone activity at GCase N370/RecNcil mutant in human fibroblasts derived from Gaucher patient assessed as increase in GCase activity at 10 uM incubated for 4 days using 4-methylumbelliferyl-beta-D-glucoside substrate by spectrophotometry relative to untreated control.
The species named for test [11] is Homo sapiens. Description: Chaperone activity at GCase N370/RecNcil mutant in human fibroblasts derived from Gaucher patient assessed as increase in GCase activity at 50 uM incubated for 4 days using 4-methylumbelliferyl-beta-D-glucoside substrate by spectrophotometry relative to untreated control.
The species named for test [12] is Homo sapiens. Kind of test: Chaperone activity at GCase L444P GBA gene mutant mutant in human fibroblasts derived from Gaucher patient assessed as increase in GCase activity at 100 uM incubated for 4 days using 4-methylumbelliferyl-beta-D-glucoside substrate by spectrophotometry relative to untreated control.

pIC50, pKi: −log10 of the molar value. Active and inactive are the calls of the source. No cut-off for these calls is given here.

As for `CCCCCCCCCCCC[C@H]1NC[C@@H](O)[C@@H](O)[C@@H]1O`, the inhibition (commonly the relative decrease from the control value, in per cent) in test [1] was found to be 95%. Also, in test [2], the pIC50 (usually the negative decadic logarithm of the IC50, by convention in mol/L) is 5.82. Besides, in [3], the pKi – broadly, −log10 of the Ki, conventionally taken in molar units – was 5.44. The fold change (FC) in [4] worked out at 1.4.
On to `CCCCCCCCCCC[C@@H]1NC[C@@H](O)[C@@H](O)[C@@H]1O`, for which the inhibition in [1] is 96%. The pIC50 in test [2] is 4.00. In addition, in test [5], the fold change (FC) was found to be 1.3.
With `CCCCCCCCCCC[C@H]1NC[C@@H](O)[C@@H](O)[C@@H]1O`, the inhibition in test [1] was found to be 100%. For the same compound, the pIC50 in test [2] was 5.15. Moreover, the fold change (FC) in [5] was determined as 1.2.
Compound `CCCCCCCCCCCC[C@@H]1NC[C@@H](O)[C@@H](O)[C@@H]1O` displayed an inhibition in test [1] of 91%. The pIC50 in [2] was 4.63. Further, in [4], the fold change (FC) worked out at 1.4.
Turning to `CCCCCCCCN1C[C@@H](O)C(O)[C@H](O)C1`, the fold change (FC) turned out to be 1.25 in [6] and 1.26 in test [7]. For the same compound, the inhibition in test [1] was determined as 98%. For the same compound, the pIC50 in test [2] was 4.52.
For the compound `CCCCCCCC[C@H]1[C@@H](O)[C@H](O)[C@H](O)CN1C`, the inhibition in [1] came out at 50%. In addition, in test [2], the pIC50 is less than 3.00.
In [1], `CCCCCCCCCCCCC[C@@H]1NC[C@@H](O)[C@@H](O)[C@@H]1O` registered an inhibition of 88%. The pIC50 in [2] was 3.80. Also, the outcome in test [8] was inactive.
As for `CCCCCCCC[C@H]1NC[C@@H](O)[C@@H](O)[C@@H]1O`, the inhibition in test [1] was 100%. Besides, in [2], the pIC50 is 4.53. The compound also had a pKi in test [3] of 4.73. Also, the fold change (FC) in [9] stood at 1.4; in [10], 1.6; in [11] it was 1.9; in [12], 1.8.
In the case of `CCCCCCCCCCCCC[C@H]1NC[C@@H](O)[C@@H](O)[C@@H]1O`, the inhibition in [1] came out at 98%. Besides, the pIC50 in test [2] was 5.05.
`CCCCCCCC[C@@H]1NC[C@@H](O)[C@@H](O)[C@@H]1O` came in with an inhibition in test [1] of 80%. Also, in test [2], the pIC50 is 4.03. For the same compound, the fold change (FC) in test [9] was 1.3.
